# From PubChem BioAssay
# An excerpt weighted towards active compounds, which were near 2.2% of everything screened.
# Granule exo inh: lytic granule exocytosis inhibition. TALL-104 LAMP-1 surface exposure, flow cytometry; cells stimulated with thapsigargin and PMA. inhibition, % at 10 µM. 360,000 tested, 0.66% active. AID 651702;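 active means inhibition above about 55%, limit read from the data; inconclusive means no clear call, values can overlap the other calls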
# HNF4A DNA FP: change in binding of human HNF4 alpha to DNA. 360,000 tested, 0.3% active. activity change, % at 10 µM. HNF4a-FITC DNA binding, fluorescence polarization, 1 h. P41235; in the data active means activity change above about 30%, passing the limit was not always enough
# Target sequence (P41235 whole entry, looked up): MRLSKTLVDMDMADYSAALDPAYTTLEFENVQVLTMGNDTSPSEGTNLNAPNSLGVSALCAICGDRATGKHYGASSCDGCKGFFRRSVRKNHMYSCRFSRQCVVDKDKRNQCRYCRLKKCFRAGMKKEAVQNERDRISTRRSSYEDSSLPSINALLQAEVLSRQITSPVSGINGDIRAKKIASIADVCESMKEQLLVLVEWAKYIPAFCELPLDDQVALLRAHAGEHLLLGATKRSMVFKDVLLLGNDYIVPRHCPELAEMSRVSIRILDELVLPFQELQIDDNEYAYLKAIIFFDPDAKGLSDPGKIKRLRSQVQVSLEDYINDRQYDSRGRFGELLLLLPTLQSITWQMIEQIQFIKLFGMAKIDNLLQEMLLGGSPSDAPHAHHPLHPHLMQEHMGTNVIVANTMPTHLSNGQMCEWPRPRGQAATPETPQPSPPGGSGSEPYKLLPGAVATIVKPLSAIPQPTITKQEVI
# Myeloid diff 2: myeloid differentiation induction | AID 624256 | ER-HoxA9 myeloid progenitors, lysozyme-GFP differentiation, flow cytometry | 360,000 tested, 1% active | calls only at 10 µM;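 active means normalized GFP-positive differentiation at or above the plate's own cutoff, the solvent-only control mean plus 3 SD; inconclusive means no clear call, values can overlap the other calls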;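 further: cells exposed to compound for four days before flow analysis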
# CSN deneddyl inh: blocks human CSN-mediated cullin deneddylation; Purified CSN, SCF-Nedd8-OG deneddylation, fluorescence polarization; Q92905; 360,000 tested, 0.38% active; inhibition, % at 12.5 µM; AID 651999;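 active means pattern-corrected inhibition above about 35%, with an unprinted fluorescence ratio check between 0.5 and 1.5, limit read from the data, passing the limit was not always enough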;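 further: 0% = enzyme with substrate and 100% = substrate without enzyme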
#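 Material: purified human Csn5 enzyme expressed in HEK293T cells / Medium: Tris buffer pH 7.5, NaCl, DTT, Tween-20, trehalose, ovalbumin / Compound dosing: 12.5 µM single point / Schedule: 90 min incubation of compound, enzyme and substrate at room temperature / Signal: fluorescence polarization of the substrate / Control set: no-enzyme wells high, enzyme-with-substrate wells low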
# Starred values were filed as active, the others as inactive; i = inactive; ? = inconclusive; . = not tested or not shown; + = active, no number; ! = not confirmed by another sample.
SMILES,Granule exo inh,HNF4A DNA FP,Myeloid diff 2,CSN deneddyl inh
CCCN1C(=O)S/C(=C\c2ccc(N3CCOCC3)o2)C1=O,80.9*,127.4,.,-14.8
O=C(CN1C(=O)NC2(CCCCC2)C1=O)Oc1ccc2c(C(F)(F)F)cc(=O)oc2c1,2.0,-17.3,i,-5.5
O=C(NCc1ccccc1Br)C1CCCO1 (centres undefined),4.8,0.4,i,-2.8
ClC(Cl)(Cl)c1nc2ccccc2n2nncc12,-5.1,3.0,?,1.8
Cc1c(CCOC(=O)CC23CC4CC(CC(C)(C4)C2)C3)sc[n+]1CC(=O)c1ccccc1,96.7*,0.7,i,1.0
Cc1ccc(NC(=O)CCNS(=O)(=O)c2ccc3[nH]c(=O)oc3c2)cc1F,-2.7,3.1,?,2.6
Cc1cccc(N(C(=O)c2csnn2)C(C(=O)NC2CCCCC2)c2ccncc2)c1 (centres undefined),2.1,-1.1,i,-5.1
Cn1c(CCNC(=O)c2ccccc2F)nnc1SCC(=O)Nc1nncs1,0.1,2.4,i,-1.8
COC(=O)c1sccc1-n1cccc1C(=O)N1CCOCC1,-0.1,-0.7,i,4.5
CCc1ccc2nc(N(CCCN(C)C)C(=O)c3ccc(S(=O)(=O)N4CCCC4)cc3)sc2c1,14.0,8.7,i,6.1
Cc1cc(N2CCCC2)c(F)cc1/C=C\[N+](=O)[O-],74.4*,-1.1,?,31.2
Cc1ccc2c(c1)S/C(=C/c1ccc[n+](C)c1)N2CCO,-1.3,0.5,+,0.7
OCCNCC(O)Cn1c2ccccc2c2ccccc21 (centres undefined),4.2,2.4,i,1.5
COc1ccc(C(=O)Nc2ccccc2C(=O)NCCN2CCOCC2)cc1OC,-5.5,2.6,+,-2.1
Oc1c(C=C2N=c3ccccc3=N2)sc(=S)n1-c1ccc(F)cc1,1.8,38.8*!,i,-4.8
COc1ccccc1NS(=O)(=O)c1cccc(C(=O)N2CC(C)OC(C)C2)c1 (centres undefined),5.8,-2.6,i,-2.6
CCN(CC(=O)Nc1ccccc1SC)Cc1nc2ccccc2c(=O)[nH]1,3.0,-0.6,i,2.6
COc1ccc(NC(=O)c2cc(-c3ccco3)nc3ccccc23)cc1S(=O)(=O)N1CCOCC1,-0.4,-28.6,i,39.6
Cc1ccc2nc3sc(C(=O)N4CCCc5ccccc54)c(N)c3cc2c1,16.1,39.2*,i,-0.1
CC(C)CNC(=O)c1cccc(NC(=O)c2ccccc2-c2ccccc2C(=O)O)c1,-5.0,2.9,i,4.4
O=[N+]([O-])c1ncccc1Oc1nc(-c2cccnc2)nc2ccccc12,-3.8,0.9,i,-3.1
Cc1ccc(NC(=O)COC(=O)c2ccc(S(=O)(=O)NCc3ccco3)cc2)cc1,-3.1,0.2,i,-1.9
Cc1nnc(SC(C)C(=O)NC2CCCCC2)s1 (centres undefined),-3.3,0.2,i,3.6
COc1ccc(C#Cc2c(-c3ccsc3)oc3ccc(N4CCOCC4)cc23)cc1,1.2,-2.8,i,-0.9
Cc1oc(C)c2c(=O)ccc3c(c12)OC(N)=C(C#N)C3c1ccccc1Cl (centres undefined),-0.4,8.2,+,31.0
SMILES,Granule exo inh,HNF4A DNA FP,Myeloid diff 2,CSN deneddyl inh
COc1ccc(CN(C)CC(=O)Nc2ccccc2C(=O)NC2CC2)cc1OC,-6.0,-1.6,i,0.3
COc1ccc(NC(=S)N(CCCOC(C)C)C2CCN(C(C)=O)CC2)cc1Cl,5.2,2.3,i,4.5
COC(=O)C1C2CC3c4[nH]c5cc(OC)ccc5c4CCN3CC2CC(OC2CCCCO2)C1OC (centres undefined),-1.4,30.6,+,1.3
COCC(C)NC(=O)CCS(=O)(=O)c1nc(-c2ccc(OC)cc2)cc(C(F)(F)F)n1 (centres undefined),77.5*,5.5,i,4.4
NS(=O)(=O)c1ccc(Oc2ccc(S(N)(=O)=O)cc2)cc1,-1.5,-0.5,i,-2.0
COc1ccc(C(=O)NC(NC(=O)c2ccc(OC)c(OC)c2)c2ccccc2F)cc1OC,-1.5,44.7*,i,2.1
O=C(CCS(=O)(=O)c1ccccc1)Nc1nc(-c2ccc(F)cc2)cs1,2.0,-1.1,+,2.0
Cc1ccc(CNc2ccc3nnc(-c4ccccc4)n3n2)cc1,-8.6,3.3,?,38.0*
CC(C)C[C@@H](CN1CCCC1CN1C(=S)NC[C@@H]1Cc1ccc(O)cc1)N1C[C@H](Cc2ccc(O)cc2)N(CC2CCCCCC2)C1=S (some centres undefined),56.3*,0.7,i,-0.9
O=C(c1ccoc1)N1CCC2(CC1)Oc1ccc(F)cc1C(=O)C21CC(c2ccc(Cl)cc2)=NO1 (centres undefined),2.1,-2.9,+,2.8
C=CCn1c(SC(C)C(=O)c2c(N)n(C)c(=O)n(C)c2=O)nnc1-c1ccoc1C (centres undefined),-0.9,2.4,i,2.6
CN(C)c1ccc2nc3c(=O)[nH]c(=O)nc-3n(CC(O)C(O)C(O)CO)c2c1 (centres undefined),-4.0,18.8,i,-72.3
Cc1cc2c(=O)n(C)c(SCC(=O)Nc3cccc(F)c3)nc2s1,13.3,2.1,.,2.5
c1ccc2c(c1)ccc1ccccc12,-1.5,1.9,i,3.3
CCN(CC(=O)Nc1ccccc1C(F)(F)F)C(=O)C1=COCCO1,9.9,-4.8,i,-2.9
COc1cccc(C2C(C(=O)Nc3ccccc3)=C(C)N=c3s/c(=C/c4ccc(OCC(=O)O)cc4)c(=O)n32)c1 (centres undefined),-4.8,1.3,i,-6.5
COc1ccccc1OCc1ccc(C(=O)NN)o1,-4.6,-1.4,+,-3.3
Brc1ccc(C2=Nn3c(nnc3-c3cccnc3)SC2)s1,0.2,-1.1,i,93.7*
Cc1nc2ncnn2c(C)c1Cc1cccc(C(F)(F)F)c1,-2.7,3.0,+,-1.8
O=S(=O)(Nc1cccnc1)c1cccc(C(F)(F)F)c1,9.9,-2.5,i,-9.2
CCCCCCCCC[n+]1cccc2c3ccccc3ccc21,56.0*,-1.6,.,5.9
COc1ccccc1OCCOCCOc1ccc(C)cc1Br,-1.2,1.5,+,-4.6
COc1ccc(NC(=O)C2Cc3c(-c4ccc5c(c4)OCO5)ccnc3O2)cc1 (centres undefined),10.8,-3.6,+,0.4
CC(C)(C)OC(=O)N1CCCC(C(=O)Nc2cccc(C(=O)N3CCCCC3)c2)C1 (centres undefined),0.2,-3.9,i,-1.9
c1nc(NC2CCCCC2)c2[nH]cnc2n1,3.1,-2.8,i,44.9*
CCOC(=O)c1ccc(NC(=O)CCC(=O)NCc2ccco2)cc1,-2.4,-4.1,i,1.7
COc1ccc(CNC(=O)COC(=O)c2cccs2)cc1,-1.9,1.6,i,3.0
O=C(COC(=O)Cc1ccc(Br)cc1)NC1CCCC1,-0.2,0.8,i,1.0
